High-throughput results deposited in PubChem BioAssay by several laboratories.
TbMetRS inhib = Trypanosoma brucei MetRS inhibition | purified T. brucei MetRS, ATP depletion, Kinase-Glo luminescence | 360,000 compounds, 0.4% hits | inhibition, % at 11.9 µM;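 active = inhibition above a per-plate cutoff of the control wells' mean inhibition plus 3 SD, cut at about 5.5% in these data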
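Material: parasite MetRS enzyme / Replication: singlicate, one well per compound / Signal: luminescence of leftover ATP / Schedule: 2 h aminoacylation at 25 °C after 15 min preincubation / Medium: HEPES-MgCl2-KCl buffer plus DTT, spermine, BSA, pyrophosphatase / Doses: 11.9 µM single point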
E coli Lon inh = E. coli protease La inhibition; inhibition, % at 7.94 µM; P0A9M0; 360,000 compounds, 0.42% hits; purified E. coli Lon protease, fluorescence polarization; in the data active = inhibition above about 13%, passing the limit was not always enough
Target sequence (P0A9M0 whole entry, looked up): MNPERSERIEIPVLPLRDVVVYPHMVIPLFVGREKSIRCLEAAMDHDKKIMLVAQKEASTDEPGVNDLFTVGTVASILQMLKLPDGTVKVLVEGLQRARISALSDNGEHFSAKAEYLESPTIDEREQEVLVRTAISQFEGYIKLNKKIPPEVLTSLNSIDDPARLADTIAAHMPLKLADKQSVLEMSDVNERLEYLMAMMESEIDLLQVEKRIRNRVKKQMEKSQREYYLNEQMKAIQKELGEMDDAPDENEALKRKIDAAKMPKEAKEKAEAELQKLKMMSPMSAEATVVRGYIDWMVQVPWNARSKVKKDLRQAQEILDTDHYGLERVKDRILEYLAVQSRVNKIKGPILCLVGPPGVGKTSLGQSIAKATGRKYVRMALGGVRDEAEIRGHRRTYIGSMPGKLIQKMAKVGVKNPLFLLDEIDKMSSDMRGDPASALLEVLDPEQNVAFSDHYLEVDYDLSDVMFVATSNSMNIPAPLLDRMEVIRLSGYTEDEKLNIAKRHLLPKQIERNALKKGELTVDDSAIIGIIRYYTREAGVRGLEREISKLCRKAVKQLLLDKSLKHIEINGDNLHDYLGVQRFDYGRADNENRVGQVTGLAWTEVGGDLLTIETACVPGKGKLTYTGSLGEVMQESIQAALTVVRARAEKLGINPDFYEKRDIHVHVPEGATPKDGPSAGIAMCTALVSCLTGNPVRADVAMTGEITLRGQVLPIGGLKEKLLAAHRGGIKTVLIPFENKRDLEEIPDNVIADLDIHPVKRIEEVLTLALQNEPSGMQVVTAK
PREPL inhibitor = inhibitors of human prolyl oligopeptidase-like enzyme PREPL. recombinant PREPL, fluorescence polarization activity-based probe. Q4J6C6. inhibition, % at 5.96 µM. AID 2751. 320,000 compounds, 0.68% hits; in the data active = inhibition above about 43%
MT1-MMP act inh = inhibitors of human MT1-MMP activation. P50281. HT1080 RFP-PRO-GFP cells, GFP/RFP ratio fluorescence, overnight; percent of plate control window, DMSO zero. GFP/RFP ratio change, % at 20 µM. 360,000 compounds, 0.061% hits. AID 651647;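 active = GFP/RFP ratio change of at least 30% with cell ATP level not reduced by more than half and red fluorescence within 50% of control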
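Material – HT1080 RFP-PRO-GFP cells · Control set – DMSO wells and RFP-L50D-GFP cells · Incubation – overnight cell settling, then overnight compound exposure, 37 °C, 5% CO2 · Compound dosing – single-point 20 µM compound, 1% DMSO · Read-out – GFP/RFP fluorescence ratio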
SKN-1 block = C. elegans SKN-1 inhibition. C. elegans VP596 Pgst-4::GFP/RFP ratio, acrylamide-induced, 24 h. inhibition, % at 21.8 µM. 360,000 compounds, 0.49% hits. AID 624304;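 active = interference check ratio from 0.5 to 1.5 plus GFP to RFP signal ratio inhibition reaching or exceeding a fixed threshold, cut at about 30% in these data, passing the limit was not always enough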
hiPSC survival = increases survival of single human iPS cells. hiPSC single-cell survival, ATPlite luminescence; 100% = ROCK inhibitor wells, 0% = DMSO. survival enhancement, % at 20 µM. 360,000 compounds, 0.044% hits. AID 602274; in the data active = survival enhancement above about 18%;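 note: cells exposed to compounds for 16 hours before the ATP read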
TbMetRS confirm = confirmation of Trypanosoma brucei MetRS inhibitors; shares compounds with TbMetRS inhib; T. brucei MetRS enzyme, luminescence (ATP depletion); inhibition, % at 11.9 µM; 1,400 compounds, 93% hits; in the data active = inhibition above about 7%
Jurkat tox = counter-screen for T. brucei MetRS inhibitors: Jurkat cell cytotoxicity; shares compounds with TbMetRS inhib; Jurkat cells viability, ATP luminescence; inhibition, % at 8.3 µM; 1,400 compounds, 12% hits; in the data active = inhibition above about 15%
TbMetRS FP orth = T. brucei MetRS inhibition, orthogonal assay; shares compounds with TbMetRS inhib; purified T. brucei MetRS, fluorescence polarization; inhibition, % at 11.9 µM; 1,400 compounds, 44% hits; AID 651607; in the data active = inhibition above about 17%
Of the large screens only hits and unclear results are named; the others gave an inactive call (follow-up assays come after a bar, where shown). An excerpt weighted towards active compounds, which were near 1.8% of everything screened.

Cc1ccc2nc(-c3ccc(SCC(=O)N4CCc5ccccc54)nc3)[nH]c2c1	none
CC(=O)c1ccc(N2CCN(C(=O)CCCn3c(=O)[nH]c4ccc(Br)cc4c3=O)CC2)cc1	TbMetRS inhib 84 | TbMetRS confirm 104 | Jurkat tox inactive | TbMetRS FP orth 87
O=C(CN1CCSC1=NCc1ccccc1)c1ccc(Cl)c(Cl)c1	TbMetRS inhib 61 | TbMetRS confirm 83 | Jurkat tox inactive | TbMetRS FP orth 67
Cc1cccc(CCNC(=O)c2cc(S(=O)(=O)N3CCCCC3)c[nH]2)c1	TbMetRS inhib 27 | TbMetRS confirm 46 | Jurkat tox inactive | TbMetRS FP orth 28
CCOC(=O)C1=C(CC)Nc2ccccc2N=C1NC(=O)c1cc(C)on1	none
Cc1ccc(C(=O)N/C(=C\c2cccnc2)c2nc3ccccc3[nH]2)cc1	TbMetRS inhib 15 | TbMetRS confirm 35 | Jurkat tox inactive | TbMetRS FP orth inactive
COc1ccc(C(=O)N/C(=C\c2ccc3c(c2)OCO3)C(=O)NCCc2nc3ccccc3[nH]2)cc1	TbMetRS inhib 6.9 | TbMetRS confirm 11 | Jurkat tox inactive | TbMetRS FP orth inactive
Cc1ccccc1N(CC(=O)NC1CCCC1)C(=O)c1oc(C(C)(C)C)cc1C	none
COc1ccc2c(c1)cc(C(=O)N[C@@H](Cc1ccccc1)C(=O)O)n2C	none
O=C(NCc1ccco1)c1sc2ccccc2c1Cl	none
O=C(COc1nsnc1N1CCOCC1)Nc1ccc(Br)cc1	TbMetRS inhib 20 | TbMetRS confirm 43 | Jurkat tox inactive | TbMetRS FP orth 25
Cc1[nH]c2ccccc2c1/C=N/Nc1ccc([N+](=O)[O-])cc1	TbMetRS inhib 9.6 | TbMetRS confirm 12 | Jurkat tox inactive | TbMetRS FP orth 71
CCOC(=O)[C@]12CCC=C1N(Cc1ccc(Cl)cc1Cl)C(=O)[C@H](CC(=O)N1CCSCC1)C2	none (no result: PREPL inhibitor)
O=[N+]([O-])c1cc(S(=O)(=O)Nc2cccc(Cl)c2)ccc1N/N=C/c1ccc(N2CCOCC2)cc1	none
Cc1ccc2[nH]cc(S(=O)(=O)c3ccc(C)c(C)c3)c(=O)c2c1	TbMetRS inhib 6.8 | TbMetRS confirm 38 | Jurkat tox inactive | TbMetRS FP orth inactive
Cc1ccc2nc(C3CCN(S(=O)(=O)c4ccc5ccccc5c4)CC3)[nH]c2c1	TbMetRS inhib 48 | TbMetRS confirm 69 | Jurkat tox inactive | TbMetRS FP orth 36
O=C(COc1ccc(Cl)cc1Cl)N/N=C/c1ccc[nH]1	TbMetRS inhib 6.6 | TbMetRS confirm 36.2 | Jurkat tox inactive | TbMetRS FP orth 26.9
COc1ccc(/C=C(/NC(=O)c2ccc(OC)cc2)C(=O)NCCc2c[nH]c3ccccc23)cc1	none
COc1ccc(/C=N/Nc2nc3ccccc3[nH]2)cc1OC	TbMetRS inhib 8.5 | TbMetRS confirm 12 | Jurkat tox inactive | TbMetRS FP orth 31
O=S(=O)(c1ccc2c(c1)OCCO2)N1CCC(c2nc3ccc(Cl)cc3[nH]2)CC1	TbMetRS inhib 12 | TbMetRS confirm 17 | Jurkat tox 24 | TbMetRS FP orth inactive
O=C(/C=C/c1ccc(Cl)cc1Cl)NC(=S)Nc1ccc(CN2CCOCC2)cc1	none
CC1(C)NC(=O)N(CC(=O)OCC(=O)c2ccc(Cl)s2)C1=O	none
O=C(Nc1ccccc1)Nc1cc(S(=O)(=O)N2CCOCC2)ccc1N1CCCC1	TbMetRS inhib 8.5 | TbMetRS confirm 20 | Jurkat tox inactive | TbMetRS FP orth inactive
CC(=O)CC(=O)NC1CCc2ccccc21 (centres undefined)	none (no result: PREPL inhibitor)
C#CCN(C[C@@H]1[C@@H](OC(=O)NCC2CCCCC2)[C@@H](OC(=O)NCC2CCCCC2)Cn2c(=O)n(CCCCCC)c(=O)n21)S(=O)(=O)c1ccc(C)cc1	none (no result: PREPL inhibitor)
O=C(CSc1nnnn1C1CCCC1)Nc1cccc(NC(=O)c2ccco2)c1	none
Cc1ccc(NS(=O)(=O)c2c(C)[nH]c(C)c2C(=O)N2CCCCC2)c(Cl)c1	TbMetRS inhib 8.4 | TbMetRS confirm 21 | Jurkat tox inactive | TbMetRS FP orth inactive
O=C(NNc1cc(Cl)cc(Cl)c1)c1cccs1	TbMetRS inhib 25 | TbMetRS confirm 56 | Jurkat tox inactive | TbMetRS FP orth 30
Cc1ccc2[nH]c(=O)c(CN(Cc3cccs3)Cc3nnnn3Cc3ccccc3)cc2c1	TbMetRS inhib 9.1 | TbMetRS confirm 21 | Jurkat tox inactive | TbMetRS FP orth inactive
Cc1cnc(CNC(=O)C2CCC(=O)N(Cc3ccc(Cl)cc3)C2)[nH]1 (centres undefined)	TbMetRS inhib 32 | TbMetRS confirm 69 | Jurkat tox inactive | TbMetRS FP orth 36
O=C(CCCCn1c(=O)[nH]c2ccccc2c1=O)N1CCN(c2cccc(C(F)(F)F)c2)CC1	TbMetRS inhib 12 | TbMetRS confirm 14 | Jurkat tox inactive | TbMetRS FP orth inactive
COc1ccccc1N1CCN(C(=O)C(=O)c2c[nH]c3ccccc23)CC1	TbMetRS inhib 9.3 | TbMetRS confirm 27 | Jurkat tox inactive | TbMetRS FP orth inactive
CC(CN1CCCCC1)NC(=O)c1cc(-c2ccccn2)nc2ccc(Cl)cc12 (centres undefined)	none
CCC(CC)N1CCN(Cc2nc3ccc([N+](=O)[O-])cc3c(=O)n2-c2ccccc2F)CC1	none
N=c1sccn1CC(=O)NCCc1ccc(Cl)cc1Cl	TbMetRS inhib 16 | TbMetRS confirm 42 | Jurkat tox inactive | TbMetRS FP orth inactive
Nc1nc(N)c2cc(CNc3ccc(Cl)c(Cl)c3)ccc2n1	none (no result: PREPL inhibitor)
COC(=O)C1=C(C)OC(N)=C(C#N)C1c1ccco1 (centres undefined)	none
CSc1nsc(SCC(=O)Nc2ccccc2C(=O)O)n1	none
COc1ccccc1CN(C)C[C@H]1OCc2cnnn2CCCC(=O)N([C@@H](C)CO)C[C@@H]1C	none (no result: PREPL inhibitor)
O=C(Nc1ccc(F)cc1)Nc1cc(S(=O)(=O)N2CCOCC2)ccc1N1CCCC1	TbMetRS inhib 11 | TbMetRS confirm 27 | Jurkat tox inactive | TbMetRS FP orth inactive
CC(C(=O)c1ccc(-c2ccccc2)cc1)[n+]1cccc(NC(=O)c2ccccc2)c1 (centres undefined)	none
O=C(COC(=O)c1ccc2ccccc2c1)NCCCc1ccccc1	none
CC(=O)c1sc(NC(=O)c2ccc(C(C)(C)C)cc2)nc1C	none
CS(=O)(=O)N(CC(=O)Nc1ccc2c(c1)OCO2)Cc1ccc(Cl)cc1	TbMetRS inhib 14 | TbMetRS confirm 23 | Jurkat tox inactive | TbMetRS FP orth inactive
